The results in this text go back to the RNAGym collection of RNA variant scans (doi:10.1126/science.aae0568).

Variants at the floor of the assay were thinned out.

B1: tRNA (parent)
chain: GUUCCGUUGGCGUAAUGGUAACGCGUCUCCCUCCUAAGGAGAAGACUGCGGGUUCGAGUCCCGUACGGAACG

In the data set the parent is B1. Nature of the data set: yeast fitness relative to wild type (ratio to wild type); higher = fitter; tRNA-Arg(CCU), competitive growth, 37 C, YPD. Summed up:
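For this measurement, the tRNA-Arg(CCU) gene was varied by chemical synthesis at a 3% per-site mutation rate across 69 sites, and each variant was placed at the native genomic locus in Saccharomyces cerevisiae. The pooled strains went through a 24-hour competition in YPD at 37°C in six parallel replicates, with amplicons from start and end populations read by 100-nucleotide paired-end sequencing. Darwinian fitness relative to wild type followed from the change in each genotype's frequency. Genotypes needed ≥ 100 starting reads, and estimates < 0.5 were set to 0.5.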
Take G17C A42G A70G: the yeast fitness was not above 0.5. The value for G17C C22U C60G was 0.719. The value for G17C A42C G68A was not above 0.5; that for G18A A20U C29G A37U was 0.563; that for G17C U53A G56A A57C A65C was not above 0.5.

As for G17C A36G A57G C66U A69C, the yeast fitness is 0.59. The value for G17C A20U G52C was not above 0.5; that for G17C U28A C34G G38A U59A was not above 0.5.

On to G17A C30U A57C A69C, for which the yeast fitness is 0.688. With G18A A20U C31U, the yeast fitness amounted to 0.545. For the variant G18A A45C C49U, the yeast fitness is 0.667. The value for G17C C31G A45C U54C C55A was not above 0.5; that for G17C C30G C33G was not above 0.5. For the variant G18A C22A U28C A40C, the yeast fitness was not above 0.5. Turning to G17C A20C C34A U47A A57U, the yeast fitness is not above 0.5. The value for G17C G25C C66U was not above 0.5; that for G18A C22U was 0.636; that for G18A C22U A40C G68C was not above 0.5. Consider G17C A37G A40C, for which the yeast fitness was 0.619. With G17C A20U C27U U53C the figure was 0.619; with G17A G68C, 0.928. For the variant G17A G68A, the yeast fitness was 0.81. In the case of G17U U19G A37G C66U A69U, the yeast fitness amounted to 0.561. With G17C C24A U47A C66U A69U the figure was not above 0.5. For G17C C29A A57U, the yeast fitness was not above 0.5.

On to G17C C55G, for which the yeast fitness is 0.616. For G17C C55U, the yeast fitness came out at 0.598.

Consider G17C C55A, for which the yeast fitness is not above 0.5. Take G17A C46U: the yeast fitness amounted to 0.878. In the case of G17A C46G, the yeast fitness turned out to be 0.712. On to G17A U28C C46U G63A, for which the yeast fitness is not above 0.5. The value for G17C C24A A36U G41C was not above 0.5; that for G18A A20U A36U A65C was 0.706; that for G17A G58A was 0.794.

For G17A C22U U32A C34U A37G A40U C62A G63A, the yeast fitness is 0.512. As for G17C U26G G39C A40U, the yeast fitness was not above 0.5.

Consider G18A A36C G48A, for which the yeast fitness is not above 0.5. The value for G18A A20U C49G U54A G68U A69U was not above 0.5; that for G18A A36U C61A was not above 0.5; that for G17C A21G U26G was not above 0.5.

For G18A A43G A65C, the yeast fitness was determined as 0.595.

As to G17A C31U U54G, the yeast fitness was 0.639. For the variant G17A U28C A42C C62U A70U, the yeast fitness was not above 0.5.

As for G18A C29U, the yeast fitness was 0.813. With G17A U28G C30G A40C A42U the figure was not above 0.5; with G17C A21G C27U C33G A42U, 0.621. With G18A A21C G39A C55U C60G A69U the figure was 0.523; with G17U C24U, 0.84. The value for G17C C33U A43G was not above 0.5. Regarding G17C A36G A45G, the yeast fitness turned out to be 0.505. With G18A A20U C62A A70C the figure was 0.552; with G17C G18C G63C U64C, not above 0.5; with G17C C30G C49U A57C C61G, not above 0.5. As to G17C U26C C46U A65U, the yeast fitness was determined as 0.558. The value for G17A C33G A36G G63A was not above 0.5; that for G17C G41A G56C was 0.619; that for G17C C33G A70G was not above 0.5. With G17C G63C C66U, the yeast fitness is not above 0.5. The value for G17C G44A A45C was not above 0.5; that for G17A C33U was 0.607; that for G18A A40G was 0.74. With G17C G23U U28A C31G the figure was 0.655; with G17C C33G U59G A69U, 0.665; with G17A C30G A45G A65U, not above 0.5. With G17A C30A C66U A70G the figure was not above 0.5. Take G17A G52A: the yeast fitness worked out at 0.549. With G17A C33G C66U the figure was not above 0.5; with G17C C33G G48U, not above 0.5. With G17A C34A G52U the figure was not above 0.5; with G17A U54A A70G, not above 0.5; with G17C U54C, 0.536.

G17C C49G: the yeast fitness was 0.743. With G17A C61G G68A the figure was not above 0.5; with G17C C29A A36G A43U, not above 0.5; with G17A G39C G56C, not above 0.5. The value for G17C G18C C31G A42G was not above 0.5. In the case of G18A A42C C61A, the yeast fitness was not above 0.5. The value for G17C C29G A37C U64C was 0.771; that for G17C G56A was 0.709. Consider G17C G56C, for which the yeast fitness came to 0.633. As for G17A C33A A37U A57G, the yeast fitness was not above 0.5. With G17C G56C A57G G68U the figure was 0.571.

As to G18A C34G C55G A65U, the yeast fitness was not above 0.5. G18A A69C: the yeast fitness came to 0.926.

Take G17C C24G C34U: the yeast fitness was 0.527. With G18A A40U A42U A65C the figure was 0.534; with G17A U54C U59C C61G, not above 0.5. As for G18A C31G U47C, the yeast fitness is not above 0.5. Regarding G17C C29G A43G, the yeast fitness is not above 0.5. The value for G17C A57G G67A was 0.56; that for G18A C30G G44C was 0.646; that for G18A A20G A69U was 0.542.

Turning to G17A C55A, the yeast fitness amounted to 0.547. For the variant G17A C55G, the yeast fitness was not above 0.5.

As to G18A C30U C55A, the yeast fitness is 0.592.

Consider G17C C46G, for which the yeast fitness amounted to 0.747.

For G18A C27A G68C, the yeast fitness was not above 0.5.

G17A C30G A45G C61G: the yeast fitness was not above 0.5. With G17A G18C the figure was 0.63. With G17A G18A the figure was 0.65; with G17C A21G A40C G44C C61A, 0.622; with G18A C30U A40G C46U, not above 0.5. With G17A G56C G58C G63A the figure was not above 0.5; with G17C C31A, 0.551.

For the variant G17C G48C, the yeast fitness was 0.709. With G18A A40C U47G A65C, the yeast fitness was not above 0.5. Consider G17A C31A G48C, for which the yeast fitness is not above 0.5. Turning to G18A C34U, the yeast fitness is not above 0.5. With G18A A20C C34U A36U G39C the figure was 0.539; with G18A C27U A37G A70C, not above 0.5; with G17C C24G U28A C30U, 0.646.

As for G17A G23C C33G C46A C66A, the yeast fitness was not above 0.5.

Take G17C C27U C34U A42U: the yeast fitness is not above 0.5. Consider G18A C30A U32A U35G G67A, for which the yeast fitness is not above 0.5.

G17A C33G A40U G51C: the yeast fitness was not above 0.5. The value for G17A U19A G23A C31U C34A G48C C62U was not above 0.5. For the variant G17C C24A, the yeast fitness came out at 0.56. For G17C C24U, the yeast fitness worked out at 0.607. With G17A U19A C30U G67A the figure was not above 0.5; with G17C G51A A65C, not above 0.5; with G17A U32A G67C, 0.6. With G17C C31A C60A A65U the figure was 0.532. With G17C C22U C30U A37U the figure was not above 0.5. For G17C C62U A65C, the yeast fitness amounted to 0.593. For G18A C24A C31A, the yeast fitness was not above 0.5.

G17C C24U G41A: the yeast fitness was not above 0.5.

Take G18A C31U A70U: the yeast fitness worked out at 0.656.

With G18A C31U A70G, the yeast fitness was found to be 0.726. With G17C G48C G67C, the yeast fitness was not above 0.5. With G18A C30G the figure was not above 0.5; with G18A C30A U32A U35G, not above 0.5. Take G17C U32C A42U: the yeast fitness was 0.559. The value for G17A C34U C46G A65U was not above 0.5. The value for G17C A20G C46A C60U was not above 0.5; that for G17C C22G C30U G41C was 0.612. With G18A A20U A42G the figure was not above 0.5; with G17C U35C G51A C66G, not above 0.5.

Turning to G17A U54A, the yeast fitness was found to be 0.566. The value for G17C C61U C62U C66A was 0.593; that for G17C U19C A20G G68U was not above 0.5; that for G18A A20U A36U C62U was not above 0.5. With G17A C34A A57U the figure was not above 0.5; with G17A U59C, 0.62; with G17A C31G G68A, not above 0.5. As for G18A C24G C27U C62U, the yeast fitness is not above 0.5. Regarding G17C C22G U26C U47A C66G, the yeast fitness is not above 0.5. With G17C G51C C66U the figure was not above 0.5; with G17A C30G C46U G63C C66U, not above 0.5.

Turning to G17C G39C, the yeast fitness is 0.59. With G18A A57G G58C the figure was 0.63. With G17A G41A the figure was 0.665; with G17C U47C, 0.711; with G17C G50A, 0.616.

In the case of G17A U32C, the yeast fitness was 0.704.

On to G17A U32G, for which the yeast fitness is 0.572. With G17C U53G A70U the figure was 0.564; with G17A C31U A42C, 0.582; with G18A A42G, 0.692.

As for G17A C29U U35G A37C G38C A65C, the yeast fitness is not above 0.5. G17C C29G G39A: the yeast fitness is not above 0.5. With G17C C34U the figure was 0.529. For G18A C33U C46G, the yeast fitness was found to be 0.634. With G17C A20U C33G A70U the figure was not above 0.5; with G18A C30U A40U G44C, not above 0.5.

G17A C27G C46G A65G: the yeast fitness is not above 0.5. For the variant G17A C24U C29G, the yeast fitness turned out to be 0.533. The value for G17C A70C was 0.751.
